Measured values: publication PMC11370311 (Cell reports, 2024)

Key:
SND1 = experiment: GFP-Trap IP-MS of GFP-RMET; format: cell-based, human; details: HEK293T, with vs without AdOx, 3 days, label-free MS
In short: (§1)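 HEK293T cells at 80% confluence were transfected with GFP-RMET using lipofectamine 2000. Half the cells got 25uM AdOx for 3 days. Lysis was in mild buffer (10 mM Tris/Cl pH 7.5, 150 mM NaCl, 0.5 mM EDTA, 0.5% NP-40) with protease inhibitors, then sonication and clearing. GFP-trap agarose ran 2 h at 4°C, followed by washing, elution, gel and LC-MS. Peptide counts per protein were taken at 1% protein FDR, 2 peptides minimum, and 0.1% peptide FDR.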

SMN = experiment: GFP-Trap IP-MS of GFP-RMET; format: cell-based, human; details: HEK293T, with vs without AdOx, 3 days, label-free MS
In short: as §1

RIOK1 = experiment: GFP-Trap IP-MS of GFP-RMET; format: cell-based, human; details: HEK293T, AdOx-treated, 3 days, label-free MS
In short: (§2)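 HEK293T cells were transfected with GFP-RMET; half were treated with 25uM AdOx for 3 days. Cells were lysed in mild NP-40 buffer with protease inhibitors and sonicated, and cleared lysate was captured on GFP-trap agarose 2 h at 4°C. Eluates were gel-separated and the excised bands analysed by nanoLC-MS/MS on an Orbitrap Fusion. Sequest HT searching used 10 ppm MS and 0.6 Da MS/MS tolerance, with 1% protein FDR (2 peptides) and 0.1% peptide FDR. Peptide counts per protein were reported.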

PRMT5 = experiment: GFP-Trap IP-MS of GFP-RMET; format: cell-based, human; details: HEK293T, AdOx-treated, 3 days, label-free MS
In short: as §2

PRMT1 = experiment: GFP-Trap IP-MS of GFP-RMET; format: cell-based, human; details: HEK293T, AdOx-treated, 3 days, label-free MS
In short: as §2

MEP50 = experiment: GFP-Trap IP-MS of GFP-RMET; format: cell-based, human; details: HEK293T, AdOx-treated, 3 days, label-free MS
In short: as §2

GST-SART3(HAT) (N + C) = experiment: Biotinylated GAR peptide pull-down of GST-SART3; format: binding; details: 2 μg GST-tagged protein, 1h at 4°C, western blot, repeated three times
In short: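 Streptavidin beads loaded with biotinylated GAR peptides (1 h, 4°C, rocking): fibrillarin unmethylated, ADMA or SDMA; coilin unmethylated, or SDMA at Arg 1–3 or 3–5. After 3 washes in mild lysis buffer (10 mM Tris/Cl pH 7.5, 0.5 mM EDTA, 0.5% NP-40), beads took 2 μg GST protein for 1 h at 4°C with rocking. Coilin pull-downs also ran in RIPA. Bound protein was eluted and read by western blot.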

[1] = test system: interaction between GFP-SART3 and endogenous coilin; experiment: Co-IP of GFP-SART3 with endogenous coilin; format: cell-based, human; details: HEK293T; 3 days; 10uM EPZ015666 or 1uM MS023; IP/western blot
In short: (§3)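 HEK293T cells were grown at 37°C in DMEM with 10% FBS and 1% antibiotic-antimycotic, then transfected at 80% confluence using lipofectamine 2000. They were treated with 10uM EPZ015666 (PRMT5) or 1uM MS023 (PRMT1) for 3 days. Lysates were made in mild buffer (10mM Tris pH 7.5, 150mM NaCl, 0.5mM EDTA, 0.5% NP-40, protease inhibitors). Anti-GFP on Protein A/G beads was incubated with lysate 2 h at 4°C, then SDS-PAGE, PVDF, ECL western.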

[2] = test system: interaction between GFP-SART3 and endogenous fibrillarin; experiment: Co-IP of GFP-SART3 with endogenous fibrillarin; format: cell-based, human; details: HEK293T; 3 days; 10uM EPZ015666 or 1uM MS023; IP/western blot
In short: as §3

[3] = test system: interaction between SART3 and the representative spliceosomal proteins; experiment: Co-IP of GFP-SART3 with representative spliceosomal proteins; format: cell-based, human; details: HeLa, 10uM EPZ015666, 3 days, IP/western blot
In short: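 HeLa SART3-KO clones were made by lentiCRISPRv2 and blasticidin 10 μg/mL, then single-cell cloned. They were restored by lentiviral GFP-SART3 (WT, Y112A or W377A) with puromycin 2 μg/mL selection. Lysates in mild NP-40 buffer were incubated with anti-GFP on Protein A/G beads, 2 h at 4°C, washed three times and boiled. Partners were detected by SDS-PAGE/PVDF western with HRP secondary and ECL on X-ray film.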

## Nc1ncnc2c1ncn2C(C=O)OC(C=O)CO (stereo not shown) [AdOx]
SND1
  enrichment of SND1 as RMET binder: selectively enriched as RMET binders, exclusively in cells that were not treated with AdOx
SMN
  enrichment of SMN as RMET binder: selectively enriched as RMET binders, exclusively in cells that were not treated with AdOx
RIOK1
  enrichment of RIOK1 with RMET: relatively enriched
PRMT5
  enrichment of PRMT5 with RMET: relatively enriched
PRMT1
  enrichment of PRMT1 with RMET: relatively enriched
MEP50
  enrichment of MEP50 with RMET: relatively enriched

## Biotin-AKGRGMRG[Rme2s]G[Rme2s]G[Rme2s]GHP-Amide
GST-SART3(HAT) (N + C); biotinylated coilin GAR peptides, mild buffer (300 mM NaCl)
  binding of coilin GAR peptide to GST-SART3(HAT): strong interaction

## GGRGRGGGFRGRGRGGGG-Biotin [unmethylated]
GST-SART3(HAT) (N + C); biotinylated fibrillarin GAR peptides, streptavidin beads, mild buffer (150 mM NaCl)
  pull-down of GST-SART3(HAT) by fibrillarin GAR peptide: only the SDMA-modified peptide pulled down GST-SART3(HAT)

## CC(C)Oc1ccc(-c2c[nH]cc2CN(C)CCN)cc1 [MS023]
[1]
  interaction between GFP-SART3 and endogenous coilin: this reduced interaction was not observed
[2]
  interaction between GFP-SART3 and endogenous fibrillarin: this reduced interaction was not observed

## O=C(NC[C@H](O)CN1CCc2ccccc2C1)c1cc(NC2COC2)ncn1 [EPZ015666]
[1]
  interaction between GFP-SART3 and endogenous coilin: reduced the interaction
[2]
  interaction between GFP-SART3 and endogenous fibrillarin: reduced the interaction
[3]
  interaction between SART3 and representative spliceosomal proteins: inhibits the interaction
